# PABP FP inh – PABP poly(A) RNA binding inhibitors, primary screen, biochemical, fluorescence polarization, uHTS; Polyadenylate-binding protein 1 (Homo sapiens), P11940; inhibition, % at 35 µM; 290,000 tested, 1% active; AID 2014, 2009; call rule not given here;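 also: calls also rest on retests at 20 µM and on dose response follow-up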
# DNA FID counter-1 – compounds displacing fluorescent DNA intercalator, primary screen, artefact control for HCV NS3 helicase inhibitor project, biochemical, FID fluorescence; DNA fluorescent intercalator displacement; inhibition, % at 7.9 µM; 290,000 tested, 0.17% active;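 also: 0% = vehicle and 100% = reference compound; higher means more ethidium bromide displaced from hairpin DNA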
# PABP1 MLLE inh – inhibitors of PABP1 MLLE–PAM2 peptide binding, primary screen, biochemical, fluorescence polarization, FITC-PAM2, GST-MLLE; inhibition, % at 20 µM; 360,000 tested, 0.36% active; AID 588489, 2011; in the data active = inhibition above about 35%, passing the limit was not always enough;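 also: plate controls were DMSO wells with GST-MLLE for no effect and wells lacking GST-MLLE protein for full effect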
# NS3 helicase inh – inhibitors of HCV NS3 helicase, primary screen, biochemical, Cy5 molecular beacon fluorescence. Hepatitis C virus NS3 helicase. NS3 helicase DNA unwinding. inhibition, % at 10.9 µM. 290,000 tested, 0.56% active;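 active = inhibition above the mean of all tested compounds plus 3 SD, set per campaign, cut at about 35% in these data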;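 also: 0% = DMSO wells and 100% = thioflavine S control wells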
#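 Measured by: Cy5 fluorescence, 0 and 60 min reads / Assay system: NS3 helicase fragment of HCV / Control set: low DMSO, high thioflavine S at 110 µM / Times: 1 h reaction at 25 °C, ATP-initiated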
# eIF4H inh – human eIF4H binding inhibitors, primary screen, translation initiation inhibitor project, biochemical, uHTS, fluorescence polarization; eIF4H fluorescence polarization binding assay; AID 2012, 2009; 290,000 tested, 0.94% active; inhibition, % at 35 µM; call rule not given here;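 also: calls also rest on retests at 20 µM and on dose response follow-up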
# core dimer inh – inhibitors of HCV core protein dimerization, primary screen, biochemical, TR-FRET, high-throughput. 300,000 tested, 0.33% active. AID 1899, 2009. TR-FRET GST/Flag-core106 dimerization, 1536-well. inhibition, % at 5 µM;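 active = inhibition above the mean of all tested compounds plus 3 SD, set per screening campaign, cut at about 45% in these data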
#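 Material: Tagged HCV core106 pair (GST and Flag) | Amount: GST-core106 13.5 nM, Flag-core106 17 nM | Medium: KF-containing HEPES buffer, pH 7.45, DTT, CHAPS, BSA | Reagent: Eu donor and XL665 acceptor anti-tag antibodies | Schedule: 4 h at 22.5 °C | Technique: Time-resolved FRET, ex 340 nm, em 617 and 671 nm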
# NS3 hel confirm – HCV NS3 helicase inhibitors, retest, confirmation, biochemical, Cy5 molecular beacon fluorescence, triplicate | shares compounds with NS3 helicase inh | NS3 helicase DNA unwinding | inhibition, % at 10.9 µM | 1,600 tested, 31% active | AID 1943, 2009;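 active = inhibition above the mean of all tested compounds plus 3 SD, cutoff set per campaign, cut at about 36% in these data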
# DNA FID counter-2 – compounds displacing fluorescent DNA intercalator, artefact control for HCV NS3 helicase inhibitor project, biochemical, FID fluorescence, triplicate | 1,600 tested, 4% active | shares compounds with NS3 helicase inh | DNA fluorescent intercalator displacement | inhibition, % at 7.9 µM | AID 1945, 2009;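 also: 0% = vehicle and 100% = reference compound; higher means more displacement of ethidium bromide from the DNA hairpin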
# An asterisk follows results filed as active; ? = inconclusive; . = no result shown. Shown are actives, neighbours in structure and some others; about 2% of the full set was active somewhere. Rule as the data show it, unless noted: active = inhibition above about 37%; inactive = the rest.
SMILES,PABP FP inh,DNA FID counter-1,PABP1 MLLE inh,NS3 helicase inh,eIF4H inh,core dimer inh,NS3 hel confirm,DNA FID counter-2
S=c1nc(-c2ccc(Br)cc2)oc2c1CCCC2,-1.5,-5.7,31.1,-0.2,6.2,3.9,.,.
Cc1cc(C(=O)Cn2ncc(Cl)c(Cl)c2=O)c(C)n1CC(F)(F)F,3.2,-32.2,-50.5,56.9*,28.4,31.7,-12.5,-13.1
CCOc1ccc2[nH]c(=O)c(CN(Cc3nnnn3Cc3ccco3)C3CCCCC3)cc2c1,31.5*,-21.4,28.9,64.7*,56.8*,23.1,-10.7,-22.9
COc1ccc(NC(=O)/C(C#N)=C\C=C\c2ccco2)cc1,-10.8,-16.7,4.7,84.8*,66.4,-0.5,-4.1,-0.2
CCN1C/C(=C/c2ccc(N3CCOCC3)cc2)C(=O)/C(=C/c2ccc(N3CCOCC3)cc2)C1,23.3,-7.1,-152.0,51.3*,?,5.7,-5.8,12.9
CC(C)(C)c1ccc(C2C(C(=O)c3ccco3)=C(O)C(=O)N2CC2CCCO2)cc1 (centres undefined),11.9,-44.0,-3.0,37.5*,-3.9,8.8,9.5,-12.9
COc1cc([N+](=O)[O-])cc2sc(NC(=O)c3c(F)cccc3F)nc12,-7.5,0.3,-12.1,-47.0,-13.6,-2.3,.,.
CCOc1ccc(-n2ccc(=O)c(C(=O)Nc3ccc(S(=O)(=O)Nc4nccs4)cc3)n2)cc1,9.7,-23.2,9.5,37.1*,33.5,12.8,-19.4,-2.3
O=C(Nc1cccc(OC(F)(F)F)c1)[C@@H]1O[C@H](CO)[C@H](O)[C@H](O)[C@H]1O,.,.,15.2,.,.,.,.,.
Cc1c(N2C(=O)/C(=C3/C(=O)N(C)c4ccccc43)SC2=S)c(=O)n(-c2ccccc2)n1C,1.1,-2.0,31.7,-1.6,3.9,-1.9,.,.
Cc1ccc(/C=C/C(=O)Nc2cccc(S(=O)(=O)N3CCOCC3)c2)o1,-6.7,-19.7,-34.5,47.5*,25.1,21.2,-1.4,17.9
Cc1ccc(N=Nc2ccc(O)c3ncccc23)cc1,-11.2,-2.0,12.4,7.1,0.6,0.5,.,.
CC(C)C(CCNC1CCN(C)CC1)c1ccc(Cl)cc1 (centres undefined),6.1,24.9,16.9,-30.5,-0.3,-0.3,.,.
COc1cc(OC)c(OC)cc1CNC(=O)c1cccc(S(=O)(=O)N2CCc3ccccc3C2)c1,.,.,0.8,.,.,.,.,.
CC(=O)OCC1=C(C(=O)O)N2C(=O)C(NC(=O)c3ccc(COc4c(C)cccc4Cl)o3)C2SC1 (centres undefined),31.1,-38.0,15.9,38.5*,55.9,14.2,46.3*,-15.8
Cc1ccc2nc3c(cc(C#N)c(=O)n3CCN3CCOCC3)c(=O)n2c1,55.5,.,.,.,27.6,.,.,.
CCOC(=O)C1=C(C)Nc2sc(C(=O)c3ccc(F)cc3)c(N)c2C1c1ccc(C(=O)OC)cc1 (centres undefined),-3.9,-14.4,9.0,35.2,-6.4,6.2,.,.
Cn1c(=O)oc2cc(S(=O)(=O)Nc3ccc(C(=O)O)cc3)ccc21,.,.,-14.0,.,.,.,.,.
O=C1CC(c2ccco2)CC(O)=C1C=Nc1cc(Cl)ccc1Cl (centres undefined),-3.9,-11.4,0.6,32.0,104.2,3.9,.,.
O=C1NC(=S)N/C1=C\c1ccccc1OCc1ccc(C(=O)O)cc1,12.6,-17.0,8.9,-4.6,-2.8,1.0,.,.
O=C(NCC1CCCO1)C(c1cccs1)N(Cc1ccccc1)C(=O)c1ccc(-c2ccccc2)[nH]1 (centres undefined),4.4,-33.2,-19.7,-14.3,-11.1,4.3,.,.
Cc1cccn2c(=O)c3cc(C#N)c(=NC(=O)c4cccs4)n(CC(C)C)c3nc12,32.4,-4.8,18.8,10.0,68.7,21.5,.,.
CC(=O)C(C(C)=O)c1c(Cl)c(O)c(O)c2c(C(=O)c3ccccc3)coc12,-3.7,-6.6,10.5,37.5*,-3.5,2.1,-10.4,3.0
O=C(CSc1nnc(-c2ccc(O)cc2)n1-c1ccccc1)CC(=O)Nc1ccccc1,-10.4,-17.7,-35.3,36.7*,5.2,10.5,-12.3,-56.7
COc1ccc(Br)cc1C1Nc2cccc3cccc(c23)N1,61.0*,-6.0,20.0,96.9*,101.9*,45.1,-28.3,27.5
SMILES,PABP FP inh,DNA FID counter-1,PABP1 MLLE inh,NS3 helicase inh,eIF4H inh,core dimer inh,NS3 hel confirm,DNA FID counter-2
CCOC(=O)Cc1c(C)nc2c(-c3ccc(OC)cc3)c(C)nn2c1C,2.5,-9.2,-2.0,-2.7,15.1,2.0,.,.
Cc1noc(C)c1CSCC(=O)OCC(=O)Nc1ccc(OC(F)(F)F)cc1,.,.,4.0,.,.,.,.,.
Cc1ccc(C)c(NC(=O)CN2C(=O)C3CC=CCC3C2=O)c1 (centres undefined),.,.,-6.9,.,.,.,.,.
Cc1cc2oc(=O)cc(-c3cc4ccccc4o3)c2cc1O,.,-5.8,-0.2,39.4*,.,23.0,-3.8,5.7
COc1ccc(S(=O)(=O)N2CCOCC2)cc1NC(=O)COC(=O)c1oc2ccccc2c1C,.,.,-44.4,.,.,.,.,.
O=C(NNC1CC(=O)N(c2ccc(Cl)cc2)C1=O)c1ccccc1Cl (centres undefined),-6.8,-17.8,-6.4,37.9*,-4.9,0.7,-13.9,-6.2
Cc1ccc(N(C(=O)c2csnn2)C(C(=O)NC2CCCC2)c2ccncc2)c(C)c1 (centres undefined),0.1,-21.6,8.4,38.8*,-4.5,-3.0,-6.6,-8.0
COc1ccc(C(=O)[C@H]2[C@H]3C(=O)N(c4ccc(C)cc4)C(=O)[C@H]3C3C=CC=NN32)cc1 (some centres undefined),9.3,-20.4,-0.9,59.9*,-4.3,37.0,-16.5,-18.6
CCCCNC(=O)COC(=O)c1c2c(nc3ccccc13)/C(=C/c1cccs1)CC2,2.0,-11.9,-16.9,37.9*,85.1,32.9,-11.7,-5.6
O=C(CSc1nc2ccccc2n1Cc1ccccc1Cl)N/N=C/c1ccccc1C(=O)O,13.8,-28.1,-21.4,39.5*,3.4,19.2,49.8*,-14.6
C=CCn1c(C)nnc1SCC(=O)Nc1nccs1,3.7,-17.6,-9.8,26.4,2.0,2.1,.,.
CC(C)(Oc1ccc(-c2ccco2)cc1)C(=O)O,29.2,-25.5,.,41.1*,45.4,0.8,30.1,3.5
CCc1ccc(C(=O)C(C)OC(=O)C2COc3ccccc3O2)cc1 (centres undefined),2.0,-12.0,-2.9,45.2*,-1.7,1.8,4.9,-18.1
O=C1S/C(=C\C=C\c2ccco2)C(=O)N1c1ccccc1,-13.6,-11.6,1.5,49.0*,92.2,29.7,45.2*,34.1
CC(C)c1ccc(NC2CCCN(C(=O)CN3CCCCC3=O)C2)cc1 (centres undefined),.,.,12.0,.,.,.,.,.
O=C(CN1CCCc2ccccc21)Nc1cc(S(=O)(=O)N2CCCC2)ccc1Cl,.,.,0.4,.,.,.,.,.

# Screening data from PubChem BioAssay.
